In ChEMBL document CHEMBL1806443, “Novel imidazo[4,5-b]pyridine and triaza-benzo[c]fluorene derivatives: synthesis, antiproliferative activity and DNA binding studies” (Eur J Med Chem, 2011):

Assays:
SW-620 = experiment: Antiproliferative activity against human SW620 cells after 72 hrs by MTT assay; assay type: functional, cell-based
In short: (§1)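 Monolayer cells in DMEM with 10% FBS, 2 mM L-glutamine, penicillin and streptomycin at 37 °C, 5% CO2. Seeded at 3000-6000 cells/well by doubling time on day 0. Five 10-fold dilutions (0.01–100 µM) were added and incubated 72 h. MTT read-out, converted to percentage growth. IC50 by linear regression between bracketing concentrations. Quadruplicate points, three independent experiments, ANOVA/Tukey p<0.05.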

MCF7 = experiment: Antiproliferative activity against human MCF7 cells after 72 hrs by MTT assay; assay type: functional, cell-based; in short: as §1
HEp-2 = experiment: Antiproliferative activity against human Hep2 cells after 72 hrs by MTT assay; assay type: functional, cell-based; in short: as §1
MIA PaCa-2 = experiment: Antiproliferative activity against human MIAPaCa2 cells after 72 hrs by MTT assay; assay type: functional, cell-based; in short: as §1
HeLa = experiment: Antiproliferative activity against human HeLa cells after 72 hrs by MTT assay; assay type: functional, cell-based; in short: as §1
WI-38 [1] = experiment: Antiproliferative activity against human WI38 cells after 72 hrs by MTT assay; assay type: cell-based; conditions: Homo sapiens, WI-38, 72 h; in short: as §1
SK-BR-3 = experiment: Antiproliferative activity against human SKBR3 cells after 72 hrs by MTT assay; assay type: functional, cell-based; in short: as §1
WI-38 [2] = experiment: Cytostatic activity against human WI38 cells at 1 to 10 uM after 72 hrs by MTT assay; assay type: ADME, cell-based; conditions: wi-38, 72 h
In short: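 Monolayers in DMEM with 10% FBS, 2 mM L-glutamine, penicillin and streptomycin (37 °C, 5% CO2) were seeded at 3000–6000 cells/well on day 0. Five 10-fold dilutions (0.01–100 µM) were added, followed by 72-h incubation and MTT read-out. Absorbances were converted to percentage growth by the NIH formulae. Each point was run in quadruplicate in three experiments; ANOVA with Tukey test.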

SMILES: O=[N+]([O-])c1ccc2c(ccc3nc4ncc(Br)cc4n32)c1
- IC50 (SW-620; Homo sapiens, SW-620, 72 h): 61.2 µM
- IC50 (MCF7; Homo sapiens, MCF7, 72 h): > 100 µM
- IC50 (HEp-2; Homo sapiens, HEp-2, 72 h): 31.1 µM
- IC50 (MIA PaCa-2; Homo sapiens, MIA PaCa-2, 72 h): 63.5 µM
- IC50 (HeLa; Homo sapiens, HeLa, 72 h): 13.4 µM
- IC50 (WI-38 [1]): > 100 µM
- IC50 (SK-BR-3; Homo sapiens, SK-BR-3, 72 h): 8.11 µM

SMILES: O=[N+]([O-])c1ccc2c(ccc3nc4ncccc4n32)c1
- IC50 (SW-620; Homo sapiens, SW-620, 72 h): > 100 µM
- IC50 (MCF7; Homo sapiens, MCF7, 72 h): > 100 µM
- IC50 (HEp-2; Homo sapiens, HEp-2, 72 h): > 100 µM
- IC50 (MIA PaCa-2; Homo sapiens, MIA PaCa-2, 72 h): > 100 µM
- IC50 (HeLa; Homo sapiens, HeLa, 72 h): 52.8 µM
- IC50 (WI-38 [1]): 75.7 µM
- IC50 (SK-BR-3; Homo sapiens, SK-BR-3, 72 h): 42.7 µM

SMILES: Nc1ccc2c(ccc3nc4ncccc4n32)c1
- IC50 (SW-620; sw-620): 25.9 µM
- IC50 (MCF7; mcf7): 56 µM
- IC50 (HEp-2; hep-2): 26.7 µM
- IC50 (MIA PaCa-2; mia paca-2): 43.4 µM
- IC50 (HeLa; hela): 27.2 µM
- IC50 (SK-BR-3; sk-br-3): 3.64 µM

SMILES: Nc1ccc2c(ccc3nc4ncc(Br)cc4n32)c1
- IC50 (SW-620; Homo sapiens, SW-620, 72 h): 38.6 µM
- IC50 (MCF7; Homo sapiens, MCF7, 72 h): 61.7 µM
- IC50 (HEp-2; Homo sapiens, HEp-2, 72 h): 14.1 µM
- Activity (WI-38 [2]): Toxic
- IC50 (MIA PaCa-2; Homo sapiens, MIA PaCa-2, 72 h): 33 µM
- IC50 (HeLa; Homo sapiens, HeLa, 72 h): 30.9 µM
- IC50 (WI-38 [1]): 85.4 µM
- IC50 (SK-BR-3; Homo sapiens, SK-BR-3, 72 h): 7.76 µM

SMILES: O=[N+]([O-])c1ccc(Cl)c(/C=C/c2nc3ncccc3[nH]2)c1
- IC50 (SW-620; Homo sapiens, SW-620, 72 h): 52 µM
- IC50 (MCF7; Homo sapiens, MCF7, 72 h): 53.6 µM
- IC50 (HEp-2; Homo sapiens, HEp-2, 72 h): 49.4 µM
- IC50 (MIA PaCa-2; Homo sapiens, MIA PaCa-2, 72 h): 38.8 µM
- IC50 (HeLa; Homo sapiens, HeLa, 72 h): 45.1 µM
- IC50 (WI-38 [1]): 61.6 µM
- IC50 (SK-BR-3; Homo sapiens, SK-BR-3, 72 h): 1.8 µM

SMILES: c1ccc2c(c1)ccc1nc3ncccc3n12 [7,8,11b-triazabenzo[c]fluorene]
- IC50 (SW-620; Homo sapiens, SW-620, 72 h): 78.3 µM
- IC50 (MCF7; Homo sapiens, MCF7, 72 h): 75.5 µM
- IC50 (HEp-2; Homo sapiens, HEp-2, 72 h): 52.3 µM
- IC50 (MIA PaCa-2; Homo sapiens, MIA PaCa-2, 72 h): 80.5 µM
- IC50 (HeLa; Homo sapiens, HeLa, 72 h): 14.3 µM
- IC50 (WI-38 [1]): 47.4 µM
- IC50 (SK-BR-3; Homo sapiens, SK-BR-3, 72 h): 83.5 µM

SMILES: C[n+]1cccc2c1nc1ccc3cc([N+](=O)[O-])ccc3n12
- IC50 (SW-620; Homo sapiens, SW-620, 72 h): 26.7 µM
- IC50 (MCF7; Homo sapiens, MCF7, 72 h): > 100 µM
- IC50 (HEp-2; Homo sapiens, HEp-2, 72 h): 31.5 µM
- IC50 (MIA PaCa-2; Homo sapiens, MIA PaCa-2, 72 h): > 100 µM
- IC50 (HeLa; Homo sapiens, HeLa, 72 h): 11.4 µM
- IC50 (WI-38 [1]): > 100 µM
- IC50 (SK-BR-3; Homo sapiens, SK-BR-3, 72 h): 33.6 µM

SMILES: N#Cc1ccc(/C=C/c2nc3ncccc3[nH]2)cc1
- IC50 (SW-620; Homo sapiens, SW-620, 72 h): > 100 µM
- IC50 (MCF7; Homo sapiens, MCF7, 72 h): 12.9 µM
- IC50 (HEp-2; Homo sapiens, HEp-2, 72 h): 84.9 µM
- IC50 (MIA PaCa-2; Homo sapiens, MIA PaCa-2, 72 h): > 100 µM
- IC50 (HeLa; Homo sapiens, HeLa, 72 h): 47.1 µM
- IC50 (WI-38 [1]): > 100 µM
- IC50 (SK-BR-3; Homo sapiens, SK-BR-3, 72 h): 86.6 µM
